Screening results deposited in PubChem by The Scripps Research Institute Molecular Screening Center.
CHRM5 PAM – human M5 muscarinic receptor positive allosteric modulators, primary screen, CHO-K1 cells, Fluo-8 calcium fluorescence; CHO-K1 hM5, ACh EC20 PAM; 0% = ACh EC20, 100% = ACh EC100; activation, % at 3 µM; hit rate 0.3% among 360,000; AID 624038, 2012;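 active = activation above the run cutoff, the mean activation of all test compounds plus 3 SD, cut at about 18% in these data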
Target sequence (P08912 whole entry, looked up): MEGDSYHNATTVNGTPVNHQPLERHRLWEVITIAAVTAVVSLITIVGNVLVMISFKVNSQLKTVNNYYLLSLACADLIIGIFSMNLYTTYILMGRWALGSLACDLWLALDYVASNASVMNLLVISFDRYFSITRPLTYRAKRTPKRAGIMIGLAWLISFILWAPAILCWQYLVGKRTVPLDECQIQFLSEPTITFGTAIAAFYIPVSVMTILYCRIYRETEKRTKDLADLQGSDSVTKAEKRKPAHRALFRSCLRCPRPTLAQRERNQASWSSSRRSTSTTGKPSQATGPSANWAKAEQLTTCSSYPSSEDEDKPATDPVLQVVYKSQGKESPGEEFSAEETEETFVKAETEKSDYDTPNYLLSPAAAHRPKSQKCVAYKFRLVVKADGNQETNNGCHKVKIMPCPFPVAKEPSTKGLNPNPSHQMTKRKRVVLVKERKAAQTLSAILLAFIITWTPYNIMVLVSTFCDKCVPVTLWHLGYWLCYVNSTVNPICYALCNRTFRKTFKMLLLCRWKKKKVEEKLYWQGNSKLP
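System: CHO-K1 cell line with stable human muscarinic M5 receptor expression | Also added: EC20 acetylcholine as agonist stimulus | Compound: One concentration, 3 µM final (nominal) | Timing: Fluo-8 loading 80 min at 37 °C plus 30 min room temperature | Measured by: Fluo-8 calcium dye fluorescence, kinetic read | Read-out basis: % activation, ACh-normalized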
M5 antag – human M5 muscarinic receptor antagonists, primary screen, CHO cells, Fluo-8 calcium fluorescence; CHO-hM5 cells, ACh EC80; inhibition, % at 3 µM; hit rate 0.59% among 360,000;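 active = inhibition above a per-plate cutoff, the mean of that plate's test compounds plus 3 SD, cut at about 27% in these data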
M4 ag – human M4 muscarinic receptor agonists, primary screen, CHO-K1 cells, Fluo-8 calcium fluorescence. CHO-K1 hM4/Gqi5; vehicle 0%, full acetylcholine response 100%. activation, % at 3 µM. hit rate 0.14% among 360,000. AID 624127, 2012;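 active = activation above the run mean over all test wells plus 3 SD, cut at about 32% in these data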;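 also: peak over basal fluorescence ratio per well then scaled between controls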
CHRM4 antagonist – human M4 muscarinic receptor antagonists, primary screen, CHO cells, Fluo-8 calcium fluorescence; hit rate 0.73% among 360,000; Muscarinic acetylcholine receptor M4 (Homo sapiens), P08173; CHO-hM4 cells, ACh EC80; inhibition, % at 3 µM;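 active = inhibition above its plate's cutoff, the mean inhibition of sample wells plus 3 SD, cut at about 27% in these data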
M5 ag – human M5 muscarinic receptor agonists, primary screen, CHO-K1 cells, Fluo-8 calcium fluorescence. Muscarinic acetylcholine receptor M5 (Homo sapiens), P08912. CHO-K1 hM5 cells; 0% DMSO wells, 100% maximal acetylcholine response. activation, % at 3 µM. hit rate 0.19% among 360,000. AID 624037, 2012;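 active = activation above the run's mean over test compounds plus 3 SD, cut at about 23% in these data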;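 also: signal is peak over basal fluorescence ratio across the kinetic read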
CHRM4 PAM – human M4 muscarinic receptor positive allosteric modulators, primary screen, CHO-K1 cells, Fluo-8 calcium fluorescence. Muscarinic acetylcholine receptor M4 (Homo sapiens), P08173. hit rate 0.4% among 360,000. activation, % at 3 µM. CHO-K1 hM4/Gqi5, ACh EC20; 0% = ACh EC20, 100% = maximal ACh;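 active = activation above its plate's cutoff, the mean activation of sample wells plus 3 SD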
Of the large screens only hits and unclear results are named; the others gave an inactive call. Compounds with a hit are over-represented: about 1.8% of the library has one in this group of screens.

O=S(=O)(O)c1cc(O)ccc1O	M5 ag 36
CCCNC(=O)N1C2=NC(C(=O)OC)=C(C(=O)OC)[C@@H]3N(Cc4ccccc4)c4ccccc4[C@]23C[C@H]1CO	CHRM5 PAM 20
C[C@H](CO)N1C[C@H](C)[C@@H](CN(C)Cc2ccc(O)cc2)OCc2cnnn2CCCC1=O	none
Cc1[nH]c2c(C)cccc2c1CCNC(=O)c1ccc2c(c1[N+](=O)[O-])C(=O)c1ccccc1C2=O	CHRM4 antagonist 29.3
CCCCCCCCCCCCCCCC[n+]1ccccc1	M5 antag 86, CHRM4 antagonist 45
CC1CCN(S(=O)(=O)c2ccc(NC(=O)Cn3nnc(-c4ccccc4F)n3)cc2)CC1	M5 antag 31
CC(=O)c1cccc(CN(C)CC2CCCN(CCc3ccccc3C)C2)c1 (stereo not given)	M5 antag 81, CHRM4 antagonist 88
CCn1c(SCC(=O)N2CCC(C)CC2)nc2c1c(=O)n(C)c(=O)n2C	none
Cc1cc(Cl)ccc1OCC(=O)Nc1ccncc1	M5 antag 33
C[C@@H](NC(=O)c1[nH]cnc1C(=O)Nc1ccon1)c1ccccc1	none
S=c1[nH]nc(CN2CCCCC2)n1-c1ccc(Cl)cc1	none
CCC(C)(C)n1nnnc1C(c1ccc(Cl)cc1)N1CCN(C)CC1 (stereo not given)	CHRM4 PAM 20
Cc1cc(Cl)ccc1OCCCC(=O)NNC(=O)c1ccccc1O	none
Cc1ccc(C)c(/C(O)=C2\C(=O)C(=O)N(CCCn3ccnc3)C2c2cccnc2)c1 (stereo not given)	CHRM5 PAM 20
Cc1cc(C)c2c(N)c(C(=O)Nc3ccc(F)cc3)sc2n1	CHRM4 PAM 26.9
Cc1ccc(NC(=O)COC(=O)CN2CCSC2=O)cc1Cl	none
O=[N+]([O-])c1ccc(/C=C/C2=NN(c3ccccc3)C(c3ccco3)C2)cc1 (stereo not given)	M5 antag 42, M5 ag 43
CCCCNC(=S)N(CCO)Cc1cc2cc3c(cc2[nH]c1=O)OCCO3	none
CCCc1cc(=O)oc2cc(OCc3cc(OC)c(OC)c(OC)c3)c(Cl)cc12	none
CC(NCc1ccc(OCC(N)=O)cc1)C12CC3CC(CC(C3)C1)C2 (stereo not given)	CHRM4 antagonist 29
CCOC(=O)C1CCCN(CCc2ccccc2)C1 (stereo not given)	CHRM4 antagonist 37
COc1cc(F)ccc1S(=O)(=O)N1CCN(C23CC4CC(CC(C4)C2)C3)CC1	none
CC(C)c1ccc(NS(=O)(=O)c2ccc(N3C(=O)CCC3=O)cc2)cc1	M5 antag 27
CCn1c(SCc2ccc(Cl)cc2)nc2nc3c(cc2c1=O)CCCC3	CHRM4 PAM 28
COc1ccc(/C=C/C(=O)Nc2ccccc2C(F)(F)F)cc1	CHRM4 PAM 21
CC[C@H](C)[C@H](NC(N)=O)C(=O)Nc1ccc(S(=O)(=O)NC(C)C)cc1	CHRM4 antagonist 29.8
CCC(c1nnnn1-c1ccc2c(c1)OCCO2)N1CCN(c2ccc(F)cc2)CC1 (stereo not given)	none
CC1(C)Cc2c(sc(NC(=O)c3ccc(C(=O)c4ccccc4)cc3)c2C(N)=O)C(C)(C)N1	M5 antag 32
CN(C)c1ccc(-c2csc(C(O)c3ccc(F)c(F)c3)n2)cc1 (stereo not given)	M5 antag 37, M4 ag 102, CHRM4 antagonist 46, M5 ag 50
COc1ccc(CN(C)C(=O)c2ccc(Oc3ccccc3)cc2)cc1F	none
CC1CCCC(C)N1C(=O)COC(=O)Cc1ccc(F)cc1 (stereo not given)	none
C=C(Cl)COc1ccc2c(C)cc(=O)oc2c1	CHRM5 PAM 18
